Measurements from different studies.
Compare with care: the assays were run in different laboratories.
Target: Serine/threonine-protein kinase SIK2 (SIK2, Homo sapiens, UniProt Q9H0K1)

| Structure (SMILES) | test | conditions | measurement | result |
| --- | --- | --- | --- | --- |
| Cn1cc(-c2cc(F)cc(N3CCn4c(cc5c4CCCC5)C3=O)c2CO)cc(Nc2ccc(N3CCN(C4COC4)CC3)cn2)c1=O | enzyme activity, inhibitor | 0.1 µM | inhibition | 13% |
| O=C(NCc1ncc(C(F)(F)F)cc1Cl)c1ccc2c(c1)C1(CCS(=O)(=O)CC1)[C@H](C1CC1)N2S(=O)(=O)c1ccc(F)cc1 | cell-free assay, competition with immobilised ligand | 1 µM | remaining binding | 96% |
| Cn1cc(-c2cccc(N3CCc4c(sc5c4CC(C)(C)C5)C3=O)c2CO)cc(Nc2ccncn2)c1=O | enzyme activity, inhibitor | 1 µM | inhibition | 4% |
| COc1ncccc1-c1cnn2ccc(N3CCN(C(=O)OC(C)C)CC3)nc12 | binding, competition with immobilised ligand | 1 µM | remaining binding | 50% |
| O=c1[nH]c2ccccc2n1C1CCN(Cc2ccc(-c3[nH]c4cc5ncnc5cc4nc3-c3ccccc3)cc2)CC1 | cell-free assay | 0.5 µM | remaining signal | 114% |
| Cc1nn(C)cc1-c1nc2c(N3CCN(Cc4ccc(Cl)cc4)CC3)c(Cl)cnc2[nH]1 | binding, competition with immobilised ligand | 1 µM | remaining binding | 36% |
| Cn1cncc1[C@](O)(COc1ccc(C#N)cc1-c1ccc(OC(F)(F)F)cc1)c1ccc(C#N)cc1 | cell-free assay, competition with immobilised ligand | 1 µM | remaining binding | 95% |
| CC(C)(C)c1cc(C=C(C#N)C#N)cc(Br)c1O | enzyme activity, inhibitor | 0.5 µM | remaining activity | 115% |
